# ChEMBL document CHEMBL3351764, “Design, synthesis and biological activity of flavonoid derivatives as selective agonists for neuromedin U 2 receptor” (Bioorg Med Chem, 2014)
# Biological target: Neuromedin-U receptor 2 (Homo sapiens, UniProt Q9GZQ4)
# Test: Agonist activity at human NMU2R transfected in HEK293 cells after 7 hrs by luciferase reporter gene assay
# Format: cell-based
# Details: read-out: EC50
# Summary of the method: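 HEK-293 cells were stably co-transfected with a reporter gene construct and human NMU2R cDNA in pcDNA3.1(+), maintained under G418 selection at 37 °C in 5% CO2, then seeded and incubated overnight. Compounds were added at various concentrations for 7 h at 37 °C, followed by Bright-Glo luciferase read-out. Forskolin and NMU served as positive controls. EC50 was fitted by four-parameter logistic regression; means ± SEM of three independent experiments.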
# Sequence of Neuromedin-U receptor 2 (Q9GZQ4 whole entry): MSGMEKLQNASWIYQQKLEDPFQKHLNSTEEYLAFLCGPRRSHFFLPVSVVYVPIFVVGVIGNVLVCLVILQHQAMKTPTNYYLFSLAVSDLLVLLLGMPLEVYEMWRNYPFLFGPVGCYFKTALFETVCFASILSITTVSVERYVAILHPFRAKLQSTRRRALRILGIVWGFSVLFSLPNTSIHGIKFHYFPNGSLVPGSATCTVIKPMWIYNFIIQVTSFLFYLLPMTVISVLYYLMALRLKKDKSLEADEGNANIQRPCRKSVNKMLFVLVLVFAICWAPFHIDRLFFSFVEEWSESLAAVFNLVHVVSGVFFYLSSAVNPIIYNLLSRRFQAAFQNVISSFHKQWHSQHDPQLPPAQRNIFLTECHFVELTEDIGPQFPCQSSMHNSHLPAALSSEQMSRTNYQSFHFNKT
row,Compound,EC50 [µM]
1,C[C@@H]1O[C@@H](OC[C@H]2O[C@@H](Oc3c(-c4ccc(O)c(O)c4)oc4cc(O)cc(O)c4c3=O)[C@H](O)[C@@H](O)[C@@H]2O)[C@H](O)[C@H](O)[C@H]1O [RUTIN],1200
2,CNCC(O)c1ccc(O)cc1 (stereo not drawn) [OXEDRINE],6.6
3,H-FRVDEEFQSPFASQSRGYFLFRPRN-NH2,6.1
